From PubChem BioAssay
RGS4 pot: RGS4 potentiators or activators, primary screen, cell-based, HEK293 M3R inducible RGS4, calcium flux. carbachol calcium flux Fluo4; stronger effect = lower value. B-score at 10 µM. hit rate 0.92% among 310,000;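 active means B-score of the integrated calcium signal more than 4 SD below the library mean, with starting fluorescence not abnormally high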;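 further: negative B-score means reduced calcium response which marks RGS4 activation or potentiation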
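System – HEK293 FlpIn-TREx cells, stable M3R, doxycycline-inducible RGS4 · Reagent – ECmax carbachol challenge · Times – compound preincubation 20 min at room temperature before agonist · Technique – Fluo4 fluorescence kinetic imaging of calcium · Measure – B score of integrated Fluo4 ratio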
RGS4 inh: RGS4 inhibitors, primary screen, cell-based, HEK293 M3R inducible RGS4, calcium flux | Fluo-4 calcium flux; stronger effect = higher value; triggered by carbachol at its EC20 | B-score at 10 µM | hit rate 0.45% among 310,000 | AID 463165, 2010;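 active means B-score, a plate-corrected calcium signal, over three deviations above library mean, with baseline fluorescence within five deviations of library mean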;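 further: RGS4 expression induced by doxycycline in cells with stable M3 receptor; B-score is computed from the integrated fluorescence ratio over baseline after carbachol; higher B-score means a larger calcium signal and so more RGS4 inhibition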
Target sequence (P49798 whole entry, looked up): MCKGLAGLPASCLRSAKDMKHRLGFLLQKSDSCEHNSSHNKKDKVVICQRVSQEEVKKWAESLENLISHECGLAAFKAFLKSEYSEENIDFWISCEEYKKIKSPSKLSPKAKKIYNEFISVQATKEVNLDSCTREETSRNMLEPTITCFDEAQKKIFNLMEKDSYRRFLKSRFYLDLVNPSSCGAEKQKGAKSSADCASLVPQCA
MrgX1 agonist: agonists of human MrgX1 receptor, primary screen, HEK293 cells, Fluo-4 calcium flux; Fluo-4 calcium fluorescence, agonist mode; stronger effect = higher value; B-score at 10 µM; hit rate 0.44% among 310,000; AID 588627, 2011;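 active means calcium response B-score plate-corrected fluorescence ratio at least 3 library SD, with starting fluorescence B-score inside 5 SD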
Target sequence (Q96LB2 whole entry, looked up): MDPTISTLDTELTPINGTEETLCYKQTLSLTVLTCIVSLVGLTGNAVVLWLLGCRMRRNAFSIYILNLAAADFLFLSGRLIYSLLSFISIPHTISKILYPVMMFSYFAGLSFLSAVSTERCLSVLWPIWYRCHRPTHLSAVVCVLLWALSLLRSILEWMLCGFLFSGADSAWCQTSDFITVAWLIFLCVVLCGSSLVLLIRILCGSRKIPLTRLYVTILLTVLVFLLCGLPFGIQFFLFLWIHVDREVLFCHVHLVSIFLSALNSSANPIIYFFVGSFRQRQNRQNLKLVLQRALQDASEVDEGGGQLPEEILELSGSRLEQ
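Test system: Stable human MrgX1 HEK293 cell line | Schedule: Overnight plating before 1 h dye loading | Read-out basis: Baseline-normalised fluorescence change ratio, B-scored | Detection: Kinetic calcium dye fluorescence, Fluo-4 NW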
MrgX1 PAM: positive allosteric modulators of MrgX1, primary screen, HEK293 cells, Fluo-4 calcium flux. FDSS; stronger effect = higher value. B-score at 10 µM. hit rate 0.63% among 310,000;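 active means plate-corrected calcium response at least 3 library SD above typical, normal starting fluorescence, not activating the receptor alone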;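 further: compound read alongside a low EC10 to EC30 dose of BAM8-22 agonist; peak minus trough fluorescence over baseline measured at the second addition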
MrgX1 antagonist: antagonists of human MrgX1 receptor, primary screen, HEK293 cells, Fluo-4 calcium flux; Mas-related G-protein coupled receptor member X1 (Homo sapiens), Q96LB2; BAM8-22 antagonism; stronger effect = lower value; B-score at 10 µM; hit rate 1.3% among 310,000; AID 588676, 2011;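 active means calcium-response B-score plate-corrected more than 3 library SD below zero, starting fluorescence within 5 deviations, no agonist response on first addition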;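 further: peak minus trough fluorescence over baseline after final BAM8-22 challenge near maximal dose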
MrgX1 ant reconf: MrgX1 receptor antagonists, duplicate retest, confirmation, HEK293 cells, Fluo-4 calcium flux; shares compounds with MrgX1 antagonist; BAM8-22 calcium flux; stronger effect = lower value; remaining BAM8-22 calcium response % of control (stronger effect = lower value), % at 10 µM; hit rate 19% among 2,300;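 active means remaining agonist calcium response no higher than 100% minus 3 SD of agonist-only control wells, with starting fluorescence near control levels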;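 further: agonist BAM8-22 given at a near maximal EC90 to ECmax level; peak minus minimum fluorescence divided by baseline after agonist addition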
HEK293 Ca flux: nonspecific calcium signal in parental HEK293, confirmation, counter-screen for MrgX1 antagonist project, parental HEK293 cells, Fluo-4 calcium flux. shares compounds with MrgX1 antagonist. Fluo-4 calcium fluorescence, FDSS. fluorescence ratio F(max-min)/F0 at 10 µM. hit rate 2% among 4,000. AID 624111, 2012;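 active means duplicate-averaged calcium fluorescence ratio at least three times the standard deviation of buffer wells, a nonspecific response in parental cells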
HEK293 Ca counter: calcium response in parental HEK293 cells, primary screen, counter-screen for MrgX1 allosteric activator project, cell-based, Fluo-4 calcium flux, duplicate; shares compounds with MrgX1 antagonist; Fluo-4 fluorescence ratio; stronger effect = higher value; fluorescence ratio F(max-min)/F0 at 10 µM; hit rate 0.4% among 4,000;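 active means calcium fluorescence ratio, averaged over duplicates, at least 3 SD of the buffer-well ratio, meaning a nonspecific response in receptor-free cells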;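 further: untransfected parental HEK293 lacking MrgX1 used as counterscreen for MrgX1 allosteric activators; fluorescence change taken during the second addition on a kinetic imager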
HEK293 Ca cntr2: calcium response in parental HEK293 cells, primary screen, counter-screen for MrgX1 agonist project, cell-based, Fluo-4 calcium flux, duplicate, agonist mode; fluorescence ratio F(max-min)/F0 at 10 µM; shares compounds with MrgX1 antagonist; Fluo-4 calcium fluorescence (FDSS); stronger effect = higher value; hit rate 8.7% among 4,000;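 active means calcium fluorescence ratio at least three times the spread of buffer wells, meaning a non-specific response in parental cells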
Of the large screens only hits and unclear results are named; the others gave an inactive call (follow-up assays come after a bar, where shown). In the library only some 3.5% were active in any assay of this set; here they are far more common.

CCOc1ccccc1/C=C(\C#N)C(=O)NC1CC1	none
COc1ccc(/C=C/C(=O)Nc2ccc(OC)cc2[N+](=O)[O-])cc1	none
CC(CCc1ccccc1)NC(=O)CNC(=O)N1CC(=O)Nc2ccccc21 (stereo not given)	none
Cc1nc(NCc2ccccn2)c2c3c(sc2n1)CCCC3	MrgX1 antagonist -5.2 | MrgX1 ant reconf inactive | HEK293 Ca flux inactive | HEK293 Ca counter inactive | HEK293 Ca cntr2 inactive
Oc1c(Br)cc(Br)cc1CNc1cnc2ccccc2c1	none
CCN(CC)S(=O)(=O)c1cccc(NC(=O)Nc2cccc(C(F)(F)F)c2)c1	MrgX1 antagonist -5.2 | MrgX1 ant reconf 53% | HEK293 Ca flux inactive | HEK293 Ca counter inactive | HEK293 Ca cntr2 inactive
CCNC(=S)N(CCc1c(C)[nH]c2ccc(C)cc12)Cc1cccs1	none
COc1ccc(N2CCN(c3ccc4nnc(CCC(=O)Nc5ccc(C)cc5)n4n3)CC2)cc1	none
Cn1cc(CC(=O)Nc2cccc(C#N)c2)c2ccccc21	MrgX1 antagonist -4.6 | MrgX1 ant reconf inactive | HEK293 Ca flux inactive | HEK293 Ca counter inactive | HEK293 Ca cntr2 inactive
O=C(c1ccc(Cl)c(S(=O)(=O)N2CCOCC2)c1)N1CCN(c2ccccc2)CC1	MrgX1 antagonist -4.55 | MrgX1 ant reconf inactive | HEK293 Ca flux inactive | HEK293 Ca counter inactive | HEK293 Ca cntr2 inactive
O=C1CCN(Cc2cccnc2)CCN1[C@H](CO)Cc1ccccc1	none
CC(=O)Nc1ccc(S(=O)(=O)NCC2CCC(C(=O)NC(C)c3ccccc3)CC2)cc1 (stereo not given)	MrgX1 antagonist -6 | MrgX1 ant reconf inactive | HEK293 Ca flux inactive | HEK293 Ca counter inactive | HEK293 Ca cntr2 inactive
COc1ccc(C(O)C(CN2CCOCC2)c2ccccc2)cc1F (stereo not given)	MrgX1 antagonist -5.6 | MrgX1 ant reconf inactive | HEK293 Ca flux inactive | HEK293 Ca counter inactive | HEK293 Ca cntr2 inactive
Cc1nonc1C1CCCN1C(=O)c1cc(COc2ccc(F)cc2Cl)on1 (stereo not given)	MrgX1 antagonist -8.8 | MrgX1 ant reconf inactive | HEK293 Ca flux inactive | HEK293 Ca counter inactive | HEK293 Ca cntr2 inactive
CC(=O)NC1C(=O)N(CCN2CCOCC2)c2ccc(Br)cc21 (stereo not given)	MrgX1 antagonist -9.3 | MrgX1 ant reconf inactive | HEK293 Ca flux inactive | HEK293 Ca counter inactive | HEK293 Ca cntr2 47
O=C(CSc1nnc2ccc(-c3ccccn3)nn12)NCCc1ccccc1	MrgX1 antagonist -12.7 | MrgX1 ant reconf 84.4% | HEK293 Ca flux inactive | HEK293 Ca counter inactive | HEK293 Ca cntr2 inactive
O=C(COc1ccc(CO)cc1Cl)Nc1ccc(F)cc1	MrgX1 antagonist -6.6 | MrgX1 ant reconf 85% | HEK293 Ca flux inactive | HEK293 Ca counter inactive | HEK293 Ca cntr2 inactive
CC(C)C(NS(=O)(=O)c1cccs1)C(=O)NCc1ccc2c(c1)OCO2 (stereo not given)	MrgX1 antagonist -4.6 | MrgX1 ant reconf inactive | HEK293 Ca flux inactive | HEK293 Ca counter inactive | HEK293 Ca cntr2 inactive
Cc1ccc(SCCNS(C)(=O)=O)cc1	MrgX1 antagonist -5.1 | MrgX1 ant reconf inactive | HEK293 Ca flux inactive | HEK293 Ca counter inactive | HEK293 Ca cntr2 inactive
